Results published in ChEMBL document CHEMBL1155270, “Modifications at the C-terminus to improve pyrrole-imidazole polyamide activity in cell culture” (J Med Chem, 2009).
Activity calls are given as the source filed them. The rule behind the calls is not given here.

Assays:
[1] = tested on: Nucleic Acid; experiment: Binding affinity to 14mer DNA assessed as change in melting temperature by spectrophotometry; format: nucleic-acid assay
Summary of the method: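 Thermal melting of 14-mer oligonucleotide duplexes (HRE or ARE sequence) with and without polyamide, read by UV spectrophotometry in 1 cm quartz cuvettes with a thermostatted holder. Buffer was 10 mM sodium cacodylate, 10 mM KCl, 10 mM MgCl2, 5 mM CaCl2, pH 7.0. ΔTm is taken relative to the free duplex.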

[2] = tested on: LNCaP; experiment: Cytotoxicity against human LNCAP cells assessed as cell viability at 0.01 to 30 uM after 48 hrs by WST1 assay; format: functional
Summary of the method: (§1)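 LNCaP cells were seeded at 10-15 × 10^2 per well and allowed to settle 48 h before polyamide was added as 2× media solutions (DMSO <0.1%). After 48 h exposure, media was replaced and cells recovered 24 h. WST-1 was added for 30 min and A450 read. Wells were corrected for media-only background and normalized to untreated controls.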

[3] = tested on: Nucleic Acid; experiment: Binding affinity to 5'-GTGCATACGTGGGC-3' sequence of DNA assessed as change in melting temperature by spectrophotometry; format: nucleic-acid assay
[4] = tested on: Nucleic Acid; experiment: Binding affinity to 5'-TTGCAGAACAGCAA-3' sequence of DNA assessed as change in melting temperature by spectrophotometry; format: nucleic-acid assay
[5] = tested on: LNCaP; experiment: Cytotoxicity against human LNCAP cells after 48 hrs by WST1 assay; format: functional, cell-based; summary of the method: as §1
[6] = tested on: U-251; experiment: Inhibition of desferrioxamine-induced VEGF mRNA expression in human U251 cells at 1 uM by quantitative RT-PCR analysis; format: functional
Summary of the method: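 In U251 cells, induced VEGF mRNA was quantified by real-time RT-PCR after polyamide at 1, 0.2 and 0.02 μM, with DMSO ≤0.1%. Values were normalized to untreated induced cells; uninduced and DMSO-vehicle controls were run alongside.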

[7] = tested on: LNCaP; experiment: Inhibition of dihydrotestosterone-induced prostate specific antigen expression in human LNCAP cells at 5 uM by quantitative RT-PCR analysis; format: functional
Summary of the method: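 LNCaP cells were induced with 1 nM DHT and PSA mRNA measured by quantitative real-time RT-PCR. Oxime-linked polyamides were given at 5, 1 and 0.1 μM, and unconjugated controls at 5 μM, with DMSO ≤0.1%. Expression was normalized to untreated DHT-induced cells; uninduced and DMSO controls were included.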

SMILES: CN(C)CCCNC(=O)CCNC(=O)c1cc(NC(=O)c2cc(NC(=O)c3nc(NC(=O)c4cc(NC(=O)[C@H](N)CCNC(=O)c5nc(NC(=O)c6cc(NC(=O)c7cc(NC(=O)c8nccn8C)cn7C)cn6C)cn5C)cn4C)cn3C)cn2C)cn1C
- ΔTm [1]: 3.6 °C

SMILES: CN(CCCNC(=O)c1cccc(C(=O)O)c1)CCCNC(=O)c1cc(NC(=O)c2cc(NC(=O)c3nc(NC(=O)c4cc(NC(=O)[C@H](N)CCNC(=O)c5nc(NC(=O)c6cc(NC(=O)c7cc(NC(=O)c8nccn8C)cn7C)cn6C)cn5C)cn4C)cn3C)cn2C)cn1C
- Activity [2]: <50%
- ΔTm [1]: 4 °C

SMILES: CN(C)CCCNC(=O)CCNC(=O)c1cc(NC(=O)c2cc(NC(=O)c3nc(NC(=O)c4cc(NC(=O)[C@H](N)CCNC(=O)c5nc(NC(=O)c6cc(NC(=O)c7cc(NC(=O)c8sccc8Cl)cn7C)cn6C)cn5C)cn4C)cn3C)cn2C)cn1C
- ΔTm [3]: 12.4 °C

SMILES: Cn1cc(NC(=O)c2cc(NC(=O)c3nc(NC(=O)c4cc(NC(=O)[C@H](N)CCNC(=O)c5nc(NC(=O)c6cc(NC(=O)c7cc(NC(=O)c8sccc8Cl)cn7C)cn6C)cn5C)cn4C)cn3C)cn2C)cc1C(=O)NCCCN
- ΔTm [3]: 13.5 °C

SMILES: Cn1cc(NC(=O)c2cc(NC(=O)c3cc(NC(=O)c4nc(NC(=O)[C@H](N)CCNC(=O)c5nc(NC(=O)c6cc(NC(=O)c7nc(NC(=O)c8nccn8C)cn7C)cn6C)cn5C)cn4C)cn3C)cn2C)cc1C(=O)NCCCN
- ΔTm [1]: 4.1 °C

SMILES: CN(CCCN)CCCNC(=O)c1cc(NC(=O)c2cc(NC(=O)c3cc(NC(=O)c4nc(NC(=O)[C@H](N)CCNC(=O)c5nc(NC(=O)c6cc(NC(=O)c7nc(NC(=O)c8nccn8C)cn7C)cn6C)cn5C)cn4C)cn3C)cn2C)cn1C
- ΔTm [1]: 3.1 °C

SMILES: CN(CCCN)CCCNC(=O)c1cc(NC(=O)c2cc(NC(=O)c3nc(NC(=O)c4cc(NC(=O)[C@H](N)CCNC(=O)c5nc(NC(=O)c6cc(NC(=O)c7cc(NC(=O)c8sccc8Cl)cn7C)cn6C)cn5C)cn4C)cn3C)cn2C)cn1C
- ΔTm [3]: 14.8 °C

SMILES: Cn1cc(NC(=O)c2cc(NC(=O)c3cc(NC(=O)c4nc(NC(=O)[C@H](N)CCNC(=O)c5cc(NC(=O)c6cc(NC(=O)c7cc(NC(=O)c8nccn8C)cn7C)cn6C)cn5C)cn4C)cn3C)cn2C)cc1C(=O)NCCCN
- ΔTm [4]: 16.2 °C

SMILES: Cn1cc(NC(=O)c2cc(NC(=O)c3nc(NC(=O)c4cc(NC(=O)[C@H](N)CCNC(=O)c5nc(NC(=O)c6cc(NC(=O)c7cc(NC(=O)c8sccc8Cl)cn7C)cn6C)cn5C)cn4C)cn3C)cn2C)cc1C(=O)NCCCCCCCNC(=O)c1cccc(C(=O)O)c1
- ΔTm [3]: 9 °C

SMILES: Cn1cc(NC(=O)c2cc(NC(=O)c3nc(NC(=O)c4cc(NC(=O)[C@H](N)CCNC(=O)c5nc(NC(=O)c6cc(NC(=O)c7cc(NC(=O)c8sccc8Cl)cn7C)cn6C)cn5C)cn4C)cn3C)cn2C)cc1C(=O)NCCCON
- ΔTm [3]: 10.6 °C

SMILES: Cn1cc(NC(=O)c2cc(NC(=O)c3cc(NC(=O)c4nc(NC(=O)[C@H](N)CCNC(=O)c5nc(NC(=O)c6cc(NC(=O)c7nc(NC(=O)c8nccn8C)cn7C)cn6C)cn5C)cn4C)cn3C)cn2C)cc1C(=O)NCCCCCCCNC(=O)c1cccc(C(=O)O)c1
- ΔTm [1]: 0.7 °C

SMILES: Cn1cc(NC(=O)c2cc(NC(=O)c3cc(NC(=O)c4nc(NC(=O)[C@H](N)CCNC(=O)c5cc(NC(=O)c6cc(NC(=O)c7cc(NC(=O)c8nccn8C)cn7C)cn6C)cn5C)cn4C)cn3C)cn2C)cc1C(=O)NCCCCCCCNC(=O)c1cccc(C(=O)O)c1
- Activity [2]: <50%
- IC50 [5]: > 30 µM
- ΔTm [4]: 10.4 °C

SMILES: CN(CCCNC(=O)c1cccc(C(=O)O)c1)CCCNC(=O)c1cc(NC(=O)c2cc(NC(=O)c3cc(NC(=O)c4nc(NC(=O)[C@H](N)CCNC(=O)c5nc(NC(=O)c6cc(NC(=O)c7nc(NC(=O)c8nccn8C)cn7C)cn6C)cn5C)cn4C)cn3C)cn2C)cn1C
- ΔTm [1]: 0.9 °C

SMILES: CN(C)CCCNC(=O)CCNC(=O)c1cc(NC(=O)c2cc(NC(=O)c3cc(NC(=O)c4nc(NC(=O)[C@H](N)CCNC(=O)c5cc(NC(=O)c6cc(NC(=O)c7cc(NC(=O)c8nccn8C)cn7C)cn6C)cn5C)cn4C)cn3C)cn2C)cn1C
- ΔTm [4]: 14.3 °C

SMILES: Cn1cc(NC(=O)c2cc(NC(=O)c3cc(NC(=O)c4nc(NC(=O)[C@H](N)CCNC(=O)c5nc(NC(=O)c6cc(NC(=O)c7nc(NC(=O)c8nccn8C)cn7C)cn6C)cn5C)cn4C)cn3C)cn2C)cc1C(=O)NCCCON
- ΔTm [1]: 0.1 °C

SMILES: Cn1cc(NC(=O)c2cc(NC(=O)c3cc(NC(=O)c4nc(NC(=O)[C@H](N)CCNC(=O)c5nc(NC(=O)c6cc(NC(=O)c7nc(NC(=O)c8nccn8C)cn7C)cn6C)cn5C)cn4C)cn3C)cn2C)cc1C(=O)NCCCNC(=O)c1cccc(C(=O)O)c1
- ΔTm [1]: 0.5 °C

SMILES: Cn1cc(NC(=O)c2cc(NC(=O)c3cc(NC(=O)c4nc(NC(=O)[C@H](N)CCNC(=O)c5nc(NC(=O)c6cc(NC(=O)c7nc(NC(=O)c8nccn8C)cn7C)cn6C)cn5C)cn4C)cn3C)cn2C)cc1C(=O)NCCCCCCCN
- ΔTm [1]: 2.1 °C

SMILES: Cn1cc(NC(=O)c2cc(NC(=O)c3nc(NC(=O)c4cc(NC(=O)[C@H](N)CCNC(=O)c5nc(NC(=O)c6cc(NC(=O)c7cc(NC(=O)c8sccc8Cl)cn7C)cn6C)cn5C)cn4C)cn3C)cn2C)cc1C(=O)NCCCCCCCN
- ΔTm [3]: 12.7 °C

SMILES: CN(CCCNC(=O)c1cccc(C(=O)O)c1)CCCNC(=O)c1cc(NC(=O)c2cc(NC(=O)c3nc(NC(=O)c4cc(NC(=O)[C@H](N)CCNC(=O)c5nc(NC(=O)c6cc(NC(=O)c7cc(NC(=O)c8sccc8Cl)cn7C)cn6C)cn5C)cn4C)cn3C)cn2C)cn1C
- inhibition [6]: Active
- ΔTm [3]: 11.7 °C

SMILES: Cn1cc(NC(=O)c2cc(NC(=O)c3nc(NC(=O)c4cc(NC(=O)[C@H](N)CCNC(=O)c5nc(NC(=O)c6cc(NC(=O)c7cc(NC(=O)c8nccn8C)cn7C)cn6C)cn5C)cn4C)cn3C)cn2C)cc1C(=O)NCCCCCCCNC(=O)c1cccc(C(=O)O)c1
- Activity [2]: <50%
- ΔTm [1]: 2.6 °C

SMILES: Cn1cc(NC(=O)c2cc(NC(=O)c3cc(NC(=O)c4nc(NC(=O)[C@H](N)CCNC(=O)c5cc(NC(=O)c6cc(NC(=O)c7cc(NC(=O)c8nccn8C)cn7C)cn6C)cn5C)cn4C)cn3C)cn2C)cc1C(=O)NCCCNC(=O)c1cccc(C(=O)O)c1
- Activity [2]: <50%
- IC50 [5]: > 30 µM
- ΔTm [4]: 11.1 °C

SMILES: CN(CCCN)CCCNC(=O)c1cc(NC(=O)c2cc(NC(=O)c3cc(NC(=O)c4nc(NC(=O)[C@H](N)CCNC(=O)c5cc(NC(=O)c6cc(NC(=O)c7cc(NC(=O)c8nccn8C)cn7C)cn6C)cn5C)cn4C)cn3C)cn2C)cn1C
- ΔTm [4]: 17.3 °C

SMILES: Cn1cc(NC(=O)c2cc(NC(=O)c3nc(NC(=O)c4cc(NC(=O)[C@H](N)CCNC(=O)c5nc(NC(=O)c6cc(NC(=O)c7cc(NC(=O)c8nccn8C)cn7C)cn6C)cn5C)cn4C)cn3C)cn2C)cc1C(=O)NCCCCCCCN
- ΔTm [1]: -0.9 °C

SMILES: Cn1cc(NC(=O)c2cc(NC(=O)c3nc(NC(=O)c4cc(NC(=O)[C@H](N)CCNC(=O)c5nc(NC(=O)c6cc(NC(=O)c7cc(NC(=O)c8nccn8C)cn7C)cn6C)cn5C)cn4C)cn3C)cn2C)cc1C(=O)NCCCN
- ΔTm [1]: 5.3 °C

SMILES: CN(C)CCCNC(=O)CCNC(=O)c1cc(NC(=O)c2cc(NC(=O)c3cc(NC(=O)c4nc(NC(=O)[C@H](N)CCNC(=O)c5nc(NC(=O)c6cc(NC(=O)c7nc(NC(=O)c8nccn8C)cn7C)cn6C)cn5C)cn4C)cn3C)cn2C)cn1C
- ΔTm [3]: 1.6 °C

SMILES: Cn1cc(NC(=O)c2cc(NC(=O)c3nc(NC(=O)c4cc(NC(=O)[C@H](N)CCNC(=O)c5nc(NC(=O)c6cc(NC(=O)c7cc(NC(=O)c8sccc8Cl)cn7C)cn6C)cn5C)cn4C)cn3C)cn2C)cc1C(=O)NCCCNC(=O)c1cccc(C(=O)O)c1
- ΔTm [3]: 9.5 °C

SMILES: Cn1cc(NC(=O)c2cc(NC(=O)c3cc(NC(=O)c4nc(NC(=O)[C@H](N)CCNC(=O)c5cc(NC(=O)c6cc(NC(=O)c7cc(NC(=O)c8nccn8C)cn7C)cn6C)cn5C)cn4C)cn3C)cn2C)cc1C(=O)NCCCCCCCN
- ΔTm [4]: 14.3 °C

SMILES: Cn1cc(NC(=O)c2cc(NC(=O)c3nc(NC(=O)c4cc(NC(=O)[C@H](N)CCNC(=O)c5nc(NC(=O)c6cc(NC(=O)c7cc(NC(=O)c8nccn8C)cn7C)cn6C)cn5C)cn4C)cn3C)cn2C)cc1C(=O)NCCCNC(=O)c1cccc(C(=O)O)c1
- Activity [2]: <50%
- ΔTm [1]: 1.5 °C

SMILES: CN(CCCN)CCCNC(=O)c1cc(NC(=O)c2cc(NC(=O)c3nc(NC(=O)c4cc(NC(=O)[C@H](N)CCNC(=O)c5nc(NC(=O)c6cc(NC(=O)c7cc(NC(=O)c8nccn8C)cn7C)cn6C)cn5C)cn4C)cn3C)cn2C)cn1C
- ΔTm [1]: 6.4 °C

SMILES: Cn1cc(NC(=O)c2cc(NC(=O)c3nc(NC(=O)c4cc(NC(=O)[C@H](N)CCNC(=O)c5nc(NC(=O)c6cc(NC(=O)c7cc(NC(=O)c8nccn8C)cn7C)cn6C)cn5C)cn4C)cn3C)cn2C)cc1C(=O)NCCCON
- inhibition at 5 µM [7]: 10%
- ΔTm [1]: 2 °C

SMILES: Cn1cc(NC(=O)c2cc(NC(=O)c3cc(NC(=O)c4nc(NC(=O)[C@H](N)CCNC(=O)c5cc(NC(=O)c6cc(NC(=O)c7cc(NC(=O)c8nccn8C)cn7C)cn6C)cn5C)cn4C)cn3C)cn2C)cc1C(=O)NCCCON
- inhibition at 5 µM [7]: 50%
- ΔTm [4]: 11.2 °C
